Where two headings read alike, the source gives them in different places.
Columns and labels:
[1] = major circulating metabolites of ertugliflozin; cited from earlier work
[2] = format: in vivo, human; conditions: for MRAUCinf (metabolite‐to‐parent ratio for AUC): corrected for molecular weight, geometric mean (geometric %CV)
[3] = cited from earlier work
[4] = Urinary excretion and renal clearance of ertugliflozin and metabolites; format: in vivo, human; conditions: subjects with normal renal function
[5] = system: T2DM and healthy subjects; assay: Safety and tolerability of a single 15-mg dose; format: in vivo, human
Method in brief: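 Open-label, nonrandomized single oral 15 mg dose (three 5-mg tablets) after a 4-hour fast. Usual antihyperglycemic agents were given 4 h post-dose. AEs were recorded throughout and coded with MedDRA 17.1. ECGs were taken at screening, predose and day 5. Sitting and supine/standing blood pressure and pulse were taken predose and at 1, 2, 4 and 96 h post-dose.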

[6] = system: urinary glucose excretion; assay: Change from baseline in 24-hour urinary glucose excretion; format: in vivo, human; conditions: for Change from baseline to day 1 in 24‐hour urinary glucose excretion, geometric mean / Change from baseline to day 1 in 24‐hour urinary glucose excretion, mean (SD) / Change from baseline to day 1 in 24‐hour urinary glucose excretion, median: 15 mg single oral dose
Method in brief: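 Single oral 15 mg dose given as three 5-mg tablets after a 4-hour fast. Baseline urine was collected on day –2 (–48 to –24 h) and post-dose urine in 0‑4, 4‑8, 8‑12 and 12‑24 h intervals, with glucose measured centrally. 24-h UGE is the sum of the intervals. Log-transformed change was compared by 1-way ANOVA against T2DM with normal renal function, without plasma glucose correction. eGFR bands: mild 60‑89, moderate 30‑59 mL/min.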

[7] = system: SGLT2‐mediated glucose transport; assay: 24-hour inhibition of glucose reabsorption; format: in vivo, human; conditions: day 1
[8] = as high as 300 mg (single dose), 100 mg once daily (up to 14 days), 25 mg once daily (up to 12 weeks); ref data on file, 9, 10; cited from earlier work
[9] = T2DM, moderate renal impairment
[10] = single 15‐mg dose, all renal function groups

Question: What does the source list for CCOc1ccc(Cc2cc([C@]34OC[C@](CO)(O3)[C@@H](O)[C@H](O[C@@H]3O[C@H](C(=O)O)[C@@H](O)[C@H](O)[C@H]3O)[C@H]4O)ccc2Cl)cc1 [PF‐06481944, 3‐O‐β‐glucuronide]?
Answer: pharmacological activity of metabolite [1]: pharmacologically inactive; median tmax range of metabolites ([2]; after ertugliflozin 15 mg, across all groups): 2 to 4 h; MRAUCinf (metabolite‐to‐parent ratio for AUC) ([2]; T2DM, mild renal impairment): 0.98 (45); MRAUCinf (metabolite‐to‐parent ratio for AUC) [2, 9]: 1.26 (52); MRAUCinf (metabolite‐to‐parent ratio for AUC) ([2]; T2DM, normal renal function): 0.93 (39); MRAUCinf (metabolite‐to‐parent ratio for AUC) ([2]; T2DM, severe renal impairment): 1.03 (37); MRAUCinf (metabolite‐to‐parent ratio for AUC) ([2]; healthy, normal renal function): 0.64 (29)

Question: What does the source list for CCOc1ccc(Cc2cc([C@]34OC[C@](CO)(O3)[C@@H](O)[C@H](O)[C@H]4O)ccc2Cl)cc1 [ertugliflozin, Ertugliflozin]?
Answer: Urinary excretion of unchanged drug, share of elimination ([3]; human absorption, distribution, metabolism, and excretion studies): 1.5%; median time to maximum concentration (tmax) ([3]; oral administration, fasted state, ref data on file, 15, 16): approximately 1 hour; terminal elimination half‐life (t1/2) ([3]; oral administration, ref data on file, 15, 16): approximately 17 hours; dose proportionality in exposure (AUC and Cmax) ([3]; over the range of 0.5 to 300 mg, ref data on file, 15, 16): dose proportionality; Ae96% [4]: approximately 1%; subjects experiencing hypoglycemia ([5]; T2DM mild renal impairment group, receiving glyburide): 1 subject; subjects experiencing hypoglycemia ([5]; T2DM severe renal impairment group, receiving long‐acting insulin): 2 subjects; subjects experiencing hypoglycemia ([5]; all groups (n = 36)): 3 subjects; intensity of AEs ([5]; single 15‐mg dose, all AEs): mild; deaths, serious AEs, severe AEs, discontinuations due to AEs [5, 10]: no deaths, serious AEs, severe AEs, or temporary or permanent discontinuations due to AEs; laboratory findings, vital signs, ECG findings [5, 10]: no abnormal laboratory findings or changes in vital signs (including postural changes) or ECG findings of clinical significance; tolerability [5, 10]: well tolerated; Change from baseline to day 1 in 24‐hour urinary glucose excretion, geometric mean ([6]; T2DM, mild renal impairment): 35.98 g; Change from baseline to day 1 in 24‐hour urinary glucose excretion, mean (SD) ([6]; T2DM, mild renal impairment): 48.67 (37.72) g; Change from baseline to day 1 in 24‐hour urinary glucose excretion, median ([6]; T2DM, mild renal impairment): 36.4 g; Change from baseline to day 1 in 24‐hour urinary glucose excretion, geometric mean [6, 9]: 27.55 g; Change from baseline to day 1 in 24‐hour urinary glucose excretion, mean (SD) [6, 9]: 32.64 (21.32) g; Change from baseline to day 1 in 24‐hour urinary glucose excretion, median [6, 9]: 28.8 g; Change from baseline to day 1 in 24‐hour urinary glucose excretion, geometric mean ([6]; T2DM, normal renal function): 72.31 g; Change from baseline to day 1 in 24‐hour urinary glucose excretion, mean (SD) ([6]; T2DM, normal renal function): 75.12 (24.36) g; Change from baseline to day 1 in 24‐hour urinary glucose excretion, median ([6]; T2DM, normal renal function): 68.1 g; Change from baseline to day 1 in 24‐hour urinary glucose excretion, geometric mean ([6]; T2DM, severe renal impairment): 10.09 g; Change from baseline to day 1 in 24‐hour urinary glucose excretion, mean (SD) ([6]; T2DM, severe renal impairment): 11.29 (5.81) g; Change from baseline to day 1 in 24‐hour urinary glucose excretion, median ([6]; T2DM, severe renal impairment): 10.3 g; Change from baseline to day 1 in 24‐hour urinary glucose excretion, geometric mean ([6]; healthy, normal renal function): 46.33 g; Change from baseline to day 1 in 24‐hour urinary glucose excretion, mean (SD) ([6]; healthy, normal renal function): 48.16 (14.04) g; Change from baseline to day 1 in 24‐hour urinary glucose excretion, median ([6]; healthy, normal renal function): 45.8 g; change from baseline in 24‐hour UGE, 1‐way ANOVA ([6]; T2DM, mild renal impairment): 36.0 g; change from baseline in 24‐hour UGE, 1‐way ANOVA [6, 9]: 27.6 g; change from baseline in 24‐hour UGE, 1‐way ANOVA ([6]; T2DM, normal renal function): 72.3 g; change from baseline in 24‐hour UGE, 1‐way ANOVA ([6]; T2DM, severe renal impairment): 10.1 g; geometric mean change from baseline in 24‐hour percentage inhibition of glucose reabsorption ([7]; T2DM, mild renal impairment): 25.58%; geometric mean change from baseline in 24‐hour percentage inhibition of glucose reabsorption [7, 9]: 28.84%; geometric mean change from baseline in 24‐hour percentage inhibition of glucose reabsorption ([7]; T2DM, normal renal function): 33.34%; geometric mean change from baseline in 24‐hour percentage inhibition of glucose reabsorption ([7]; T2DM, severe renal impairment): 24.25%; geometric mean change from baseline in 24‐hour percentage inhibition of glucose reabsorption ([7]; healthy subjects): 29.19%; tolerability of higher oral doses [8]: well tolerated; Tmax ([2]; human, plasma, po, 15 mg, median tmax, 15 mg single oral dose, across all groups): 1 to 1.51 h; predicted mean (90%CI) AUC from log‐linear regression vs BSA‐unnormalized eGFR ([2]; mild renal impairment (eGFR = 75 mL/min)): 1585 (1461‐1719) ng·h/mL; predicted mean (90%CI) AUC from log‐linear regression vs BSA‐unnormalized eGFR ([2]; moderate renal impairment (eGFR = 45 mL/min)): 1875 (1698‐2071) ng·h/mL; predicted mean (90%CI) AUC from log‐linear regression vs BSA‐unnormalized eGFR ([2]; normal renal function (eGFR = 105 mL/min)): 1340 (1194‐1503) ng·h/mL; predicted mean (90%CI) AUC from log‐linear regression vs BSA‐unnormalized eGFR ([2]; severe renal impairment (eGFR = 15 mL/min)): 2219 (1907‐2581) ng·h/mL

From paper PMC5655776 (Journal of Clinical Pharmacology, 2017)
